# Results reported in article PMC8006165 (ACS Central Science, 2021).
# “And” between values parts separate entries of the source, which are not always exact repeats. Identical values can stand only once.
# T1: EcYihV (Escherichia coli, UniProt P32143)
# T1 sequence (P32143 1-298): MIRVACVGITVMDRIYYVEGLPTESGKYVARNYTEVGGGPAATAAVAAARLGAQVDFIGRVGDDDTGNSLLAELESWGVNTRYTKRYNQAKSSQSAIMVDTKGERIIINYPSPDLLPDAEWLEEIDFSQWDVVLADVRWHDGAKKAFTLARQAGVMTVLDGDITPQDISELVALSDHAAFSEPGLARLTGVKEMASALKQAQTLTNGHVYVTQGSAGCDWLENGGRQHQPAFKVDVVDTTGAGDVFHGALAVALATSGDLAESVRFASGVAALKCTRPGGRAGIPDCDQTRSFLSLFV
# T2: SeYihT (Salmonella enterica, UniProt Q9L7R9)
# T2 sequence (Q9L7R9 1-292): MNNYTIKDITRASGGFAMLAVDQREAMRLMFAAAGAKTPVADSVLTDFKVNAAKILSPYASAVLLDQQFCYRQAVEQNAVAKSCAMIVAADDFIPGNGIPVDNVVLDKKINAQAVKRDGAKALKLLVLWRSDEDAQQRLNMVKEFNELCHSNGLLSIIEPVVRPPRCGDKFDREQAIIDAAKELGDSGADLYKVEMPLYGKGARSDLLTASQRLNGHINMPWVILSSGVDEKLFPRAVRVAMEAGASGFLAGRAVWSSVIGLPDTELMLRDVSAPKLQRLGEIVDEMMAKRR
# Assays:
# [1] = target: T1, EcYihV; assay: effect of additive on SF phosphorylation, HPLC-MS/MS; format: biochemical; conditions: 1.0 mM ATP, varied SF, pH 7.5, 30 °C, activator
# [2] = target: Salmonella enterica YihS (SQ-SF isomerase), as measured by SEC-MALS (Salmonella enterica) (UniProt Q8ZKT7); assay: SEC-MALS
# [3] = target: T2, SeYihT; assay: X-ray structure, in-crystal cleavage of SFP; format: binding; conditions: covalent Schiff base with Lys193
# [4] = target: T1, EcYihV; assay: SFP production, HPLC-MS/MS; format: biochemical; conditions: substrate inhibition; 1.0 mM ATP; pH 7.5, 5 mM MgCl2, 30 °C; no additive
# Procedure, shortened: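 Recombinant E. coli YihV (36.6 nM) phosphorylating chemically synthesized sulfofructose (SF) to SFP. […] SFP formation was quantified by HPLC-MS/MS on a ZIC-HILIC column. Rates across SF concentrations were fitted to a substrate inhibition kinetic model.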
# [5] = target: T1, EcYihV; assay: X-ray structure of cocrystal; format: binding; conditions: with Mg; open and closed subunits
# [6] = target: the molecule itself; assay: SEC-MALS
# [7] = substrate: O=C(COP(=O)(O)O)[C@@H](O)[C@H](O)[C@H](O)CS(=O)(=O)O; assay: purified protein; conditions: SFP to SLA and DHAP
# [8] = substrate: Nc1ncnc2c1ncn2[C@@H]1O[C@H](COP(=O)(O)OP(=O)(O)OP(=O)(O)O)[C@@H](O)[C@H]1O; assay: purified protein; conditions: 1.0 mM SF, 25 mM BTP pH 7.5, 25 mM KCl, 5 mM MgCl2, 30 °C
# Chain of Salmonella enterica YihS (SQ-SF isomerase), as measured by SEC-MALS (Q8ZKT7 2-413): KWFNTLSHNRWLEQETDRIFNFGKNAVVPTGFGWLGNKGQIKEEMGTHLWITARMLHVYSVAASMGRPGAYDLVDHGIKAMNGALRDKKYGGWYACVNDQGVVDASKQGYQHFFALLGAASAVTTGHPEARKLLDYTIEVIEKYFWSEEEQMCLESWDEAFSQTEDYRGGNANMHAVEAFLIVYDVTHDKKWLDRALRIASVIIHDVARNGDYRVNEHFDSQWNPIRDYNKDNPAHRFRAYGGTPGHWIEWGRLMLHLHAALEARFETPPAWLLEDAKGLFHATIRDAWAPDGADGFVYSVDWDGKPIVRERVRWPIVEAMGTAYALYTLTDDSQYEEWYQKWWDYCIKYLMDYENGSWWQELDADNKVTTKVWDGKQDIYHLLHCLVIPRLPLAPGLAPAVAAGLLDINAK
molecule,measurement,setting,value
C=C(OP(=O)(O)O)C(=O)O [PEP],"effect of additive on SF phosphorylation, HPLC-MS/MS",[1]; 10 mM PEP,"by F6P, FBP, PEP, and citrate (through effects on kcat/KM)"
O=P(O)(O)OC[C@H]1OC(O)(COP(=O)(O)O)[C@@H](O)[C@@H]1O (some centres unmarked) [FBP],"effect of additive on SF phosphorylation, HPLC-MS/MS",[1]; 10 mM FBP,"by F6P, FBP, PEP, and citrate (through effects on kcat/KM)"
"Salmonella enterica YihS (SQ-SF isomerase), as measured by SEC-MALS (from UniProt Q8ZKT7 2-413) (enzyme)",stoichiometry N,[2],6
O=C(CO)COP(=O)(O)O [DHAP],"X-ray structure, in-crystal cleavage of SFP",[3],a new Schiff base formed with a DHAP molecule could be modeled
"O=S(=O)(O)C[C@H]1OC(O)(CO)[C@@H](O)[C@@H]1O (some centres unmarked) [SF, 6-deoxy-6-sulfofructose]",KI,[4],8.5 ± 2.8 mM
Nc1ncnc2c1ncn2[C@@H]1O[C@H](COP(=O)(O)OP(=O)(O)NP(=O)(O)O)[C@@H](O)[C@H]1O [AMPPNP],X-ray structure of cocrystal,[5],AMPPNP resulted in the EcYihV·AMPPNP·Mg complex showing a surface-accessible nucleotide binding site
"E. coli YihT (sulfofructose-1-phosphate aldolase) (enzyme, UniProt P32141 1-292, looked up) MNKYTINDITRASGGFAMLAVDQREAMRMMFAAAGAPAPVADSVLTDFKVNAAKALSPYASAILVDQQFCYRQVVEQNAIAKSCAMIVAADEFIPGNGIPVDSVVIDRKINPLQIKQDGGKALKLLVLWRSDEDAQQRLDMVKEFNELCHSHGLVSIIEPVVRPPRRGDKFDREQAIIDAAKELGDSGADLYKVEMPLYGKGPQQELLCASQRLNDHINMPWVILSSGVDEKLFPRAVRVAMTAGASGFLAGRAVWASVVGLPDNELMLRDVCAPKLQQLGDIVDEMMAKRR",stoichiometry N,[6],4
"Salmonella enterica YihT (sulfofructose-1-phosphate aldolase) (enzyme, UniProt Q9L7R9 1-292, looked up) MNNYTIKDITRASGGFAMLAVDQREAMRLMFAAAGAKTPVADSVLTDFKVNAAKILSPYASAVLLDQQFCYRQAVEQNAVAKSCAMIVAADDFIPGNGIPVDNVVLDKKINAQAVKRDGAKALKLLVLWRSDEDAQQRLNMVKEFNELCHSNGLLSIIEPVVRPPRCGDKFDREQAIIDAAKELGDSGADLYKVEMPLYGKGARSDLLTASQRLNGHINMPWVILSSGVDEKLFPRAVRVAMEAGASGFLAGRAVWSSVIGLPDTELMLRDVSAPKLQRLGEIVDEMMAKRR",Km,[7],3570 ± 420 µM
same,kcat,[7],47.7 ± 2.4 s⁻¹
same,stoichiometry N,[6],4
"E. coli YihV (sulfofructose kinase) (enzyme, UniProt P32143 1-298, looked up) MIRVACVGITVMDRIYYVEGLPTESGKYVARNYTEVGGGPAATAAVAAARLGAQVDFIGRVGDDDTGNSLLAELESWGVNTRYTKRYNQAKSSQSAIMVDTKGERIIINYPSPDLLPDAEWLEEIDFSQWDVVLADVRWHDGAKKAFTLARQAGVMTVLDGDITPQDISELVALSDHAAFSEPGLARLTGVKEMASALKQAQTLTNGHVYVTQGSAGCDWLENGGRQHQPAFKVDVVDTTGAGDVFHGALAVALATSGDLAESVRFASGVAALKCTRPGGRAGIPDCDQTRSFLSLFV",Km,[8],1000 ± 200 µM
same,kcat,[8],3.1 s⁻¹
same,kcat/Km,[8],3200 M⁻¹ s⁻¹
same,stoichiometry N,[6],2 and 4
